Assays:
H69AR [1] = experiment: Potentiation factor, ratio of GI50 for daunorubicin resistant human NCI-H69AR cells expressing MRP1 cells to GI50 for reversal of daunorubicin resistance in human NCI-H69AR cells assessed as daunorubicin GI50 at 10 uM (reference value: 1 uM); type: functional
How it was run: (§1)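 Reversal assay: resistant lines (A2780/ADR, H69AR, MDCK II BCRP) and parental lines seeded as for MTT assay with modulator solutions of 1, 10 and 100 µM added (final 0.1, 1, 10 µM) and daunorubicin (P-gp, MRP1) or SN-38 (BCRP) at final 10 nM–10 µM. 72 h, MTT read-out; GI50 by variable-slope fit. Resistance factor = resistant/sensitive GI50; potentiation factor = GI50 without/with modulator.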

H69AR [2] = experiment: Reversal of Daunorubicin resistance in human NCI-H69AR cells assessed as Daunorubicin GI50 at 10 uM measured for 72 hrs by MTT assay; type: functional; how it was run: as §1
H69AR [3] = experiment: Potentiation factor, ratio of GI50 for daunorubicin resistant human NCI-H69AR cells expressing MRP1 cells to GI50 for reversal of daunorubicin resistance in human NCI-H69AR cells assessed as daunorubicin GI50 at 0.1 uM (reference value: 1 uM); type: functional; how it was run: as §1
MRP1 [4] = experiment: Therapeutic index, ratio of GI50 for antiproliferative activity against human NCI-H69AR cells to IC50 for inhibition of MRP1 in human NCI-H69AR cells; type: toxicity, cell-based
How it was run: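 Ratio of MTT-assay GI50 to transport-inhibition IC50, both in the resistant line. GI50 comes from 72 h exposure at 37 °C to dilutions up to 1000 µM, with medium as 100% and 10% DMSO as 0% viability. IC50 comes from calcein AM (A2780/ADR), daunorubicin (H69AR) or pheophorbide A (MDCK II BCRP) accumulation.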

[5] = Reversal of drug resistance in human A2780 ADR cells expressing P-gp; type: functional, cell-based
How it was run: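 Cells seeded per well (A2780/ADR 8,000; H69AR 20,000; MDCK II BCRP 3,000) with test compound at 1, 10 or 100 µM solutions added before cells. Daunorubicin (P-gp, MRP1) or SN-38 (BCRP) added to final 10 nM–10 µM. 72 h at 37 °C, then MTT viability read at 570 nm. GI50 from variable-slope nonlinear fits, compared with parental lines; three independent experiments in duplicate.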

[6] = Potentiation factor, ratio of GI50 for daunorubicin resistant human A2780 ADR cells expressing P-gp cells to GI50 for reversal of daunorubicin resistance in human A2780 ADR cells assessed as daunorubicin GI50 at 1 uM by MTT assay (reference value: 1 uM); type: functional; how it was run: as §1
BCRP (ABCG2) = biological target: T1, BCRP (ABCG2) (Homo sapiens, UniProt Q9UNQ0); experiment: Inhibition of BCRP (unknown origin) expressed in dog MDCK-II cells at 10 uM using pheophorbide A as substrate preincubated for 20 mins followed by substrate addition and measured after 120 mins by flow cytometry analysis relative to control; type: cell-based; settings: probe pheophorbide A
T1 sequence (Q9UNQ0 whole entry): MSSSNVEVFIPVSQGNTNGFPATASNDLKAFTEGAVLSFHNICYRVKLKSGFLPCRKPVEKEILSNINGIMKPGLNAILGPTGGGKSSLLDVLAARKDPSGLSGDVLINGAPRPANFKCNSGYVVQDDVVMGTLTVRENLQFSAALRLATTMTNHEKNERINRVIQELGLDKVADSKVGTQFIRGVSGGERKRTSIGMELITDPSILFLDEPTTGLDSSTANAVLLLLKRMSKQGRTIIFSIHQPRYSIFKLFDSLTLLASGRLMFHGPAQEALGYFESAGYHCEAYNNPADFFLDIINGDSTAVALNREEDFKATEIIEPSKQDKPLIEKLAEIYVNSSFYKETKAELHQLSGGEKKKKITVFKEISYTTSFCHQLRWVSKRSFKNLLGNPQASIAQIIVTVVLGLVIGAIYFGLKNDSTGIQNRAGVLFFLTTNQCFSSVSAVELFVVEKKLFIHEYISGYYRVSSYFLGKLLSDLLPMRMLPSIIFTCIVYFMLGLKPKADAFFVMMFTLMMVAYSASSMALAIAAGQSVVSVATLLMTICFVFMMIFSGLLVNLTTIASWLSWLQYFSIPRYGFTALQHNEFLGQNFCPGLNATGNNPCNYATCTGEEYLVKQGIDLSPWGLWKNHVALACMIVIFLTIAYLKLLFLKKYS
How it was run: (§2)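 MDCK II cells transfected with human wild-type BCRP cDNA C-terminally fused to GFP, grown in DMEM/10% FBS. About 45,000 cells per well preincubated 20 min at 37 °C, 5% CO2 with compound (100 nM–100 µM added solutions), then pheophorbide A (5 µM solution added) for 120 min to steady state. Resuspended; flow cytometry, 488 nm excitation, FL3 (≥670 nm); GFP in FL1. Reference inhibitor 24 at 10 µM = 100%.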

H69AR [7] = experiment: Reversal of Daunorubicin resistance in human NCI-H69AR cells assessed as Daunorubicin GI50 at 0.1 uM measured for 72 hrs by MTT assay; type: functional; how it was run: as §1
[8] = Reversal of SN-38 resistance in dog MDCK-II-BCRP cells assessed as SN-38 GI50 at 0.1 uM measured for 72 hrs by MTT assay; type: functional; settings: Canis lupus familiaris; how it was run: as §1
[9] = Antiproliferative activity against dog MDCK-II-BCRP cells assessed as reduction in cell viability measured for 72 hrs bt MTT assay; type: functional; settings: Canis lupus familiaris
A2780 = experiment: Antiproliferative activity against human A2780 cells assessed as reduction in cell viability measured for 72 hrs bt MTT assay; type: functional
[10] = biological target: T2, Broad substrate specificity ATP-binding cassette transporter ABCG2 (Homo sapiens, UniProt Q9UNQ0); experiment: Inhibition of BCRP (unknown origin) expressed in dog MDCK-II cells using pheophorbide A as substrate preincubated for 20 mins followed by substrate addition and measured after 120 mins by flow cytometry analysis; type: cell-based; how it was run: as §2
T2 sequence (Q9UNQ0 whole entry): T1 sequence (Q9UNQ0 whole entry)

MRP1 [11] = biological target: MRP1 (Homo sapiens, UniProt P33527); experiment: Inhibition of MRP1 in human NCI-H69AR cells at 10 uM incubated for 180 mins in presence of daunorubicin by flow cytometry analysis relative to control; type: cell-based; settings: probe daunorubicin
MRP1 (Homo sapiens, UniProt P33527), sequence (P33527 whole entry): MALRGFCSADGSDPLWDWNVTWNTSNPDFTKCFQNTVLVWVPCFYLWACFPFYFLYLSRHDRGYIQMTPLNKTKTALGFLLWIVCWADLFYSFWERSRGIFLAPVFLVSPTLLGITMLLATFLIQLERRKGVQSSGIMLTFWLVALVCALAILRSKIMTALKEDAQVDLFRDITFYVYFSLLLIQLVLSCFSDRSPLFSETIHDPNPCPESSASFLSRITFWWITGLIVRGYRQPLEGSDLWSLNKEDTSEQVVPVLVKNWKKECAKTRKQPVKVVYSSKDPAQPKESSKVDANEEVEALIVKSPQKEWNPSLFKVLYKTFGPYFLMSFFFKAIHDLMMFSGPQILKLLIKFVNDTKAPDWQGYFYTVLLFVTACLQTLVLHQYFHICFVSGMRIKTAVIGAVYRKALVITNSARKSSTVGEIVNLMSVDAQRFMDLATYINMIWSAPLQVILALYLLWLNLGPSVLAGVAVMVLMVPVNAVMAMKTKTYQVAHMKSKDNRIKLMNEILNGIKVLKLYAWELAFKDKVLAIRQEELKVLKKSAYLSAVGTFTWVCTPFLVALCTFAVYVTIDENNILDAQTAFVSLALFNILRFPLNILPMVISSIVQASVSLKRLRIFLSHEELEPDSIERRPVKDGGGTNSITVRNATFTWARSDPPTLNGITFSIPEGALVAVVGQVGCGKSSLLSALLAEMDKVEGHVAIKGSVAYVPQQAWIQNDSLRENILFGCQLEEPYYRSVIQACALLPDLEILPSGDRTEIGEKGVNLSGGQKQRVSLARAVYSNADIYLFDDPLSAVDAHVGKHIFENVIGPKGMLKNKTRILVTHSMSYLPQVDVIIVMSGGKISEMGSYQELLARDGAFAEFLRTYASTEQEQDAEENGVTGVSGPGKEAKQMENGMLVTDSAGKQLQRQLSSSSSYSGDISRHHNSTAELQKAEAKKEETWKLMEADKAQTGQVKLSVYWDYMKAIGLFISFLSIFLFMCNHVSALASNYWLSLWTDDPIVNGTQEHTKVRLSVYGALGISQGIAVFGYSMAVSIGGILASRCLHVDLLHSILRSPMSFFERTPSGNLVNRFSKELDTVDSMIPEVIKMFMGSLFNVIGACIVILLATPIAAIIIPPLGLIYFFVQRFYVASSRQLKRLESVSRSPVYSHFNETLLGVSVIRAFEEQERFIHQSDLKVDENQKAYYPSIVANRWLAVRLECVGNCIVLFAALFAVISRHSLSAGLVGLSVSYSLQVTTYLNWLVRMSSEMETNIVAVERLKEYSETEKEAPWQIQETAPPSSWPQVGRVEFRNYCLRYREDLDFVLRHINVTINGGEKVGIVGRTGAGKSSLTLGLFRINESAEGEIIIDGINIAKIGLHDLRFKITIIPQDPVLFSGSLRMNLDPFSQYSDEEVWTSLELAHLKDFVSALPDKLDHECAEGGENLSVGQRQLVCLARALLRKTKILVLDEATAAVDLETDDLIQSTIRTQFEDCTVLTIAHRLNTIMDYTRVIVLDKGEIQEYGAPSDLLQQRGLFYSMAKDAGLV
How it was run: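 H69AR cells (doxorubicin-selected small cell lung cancer, RPMI-1640/20% FBS), about 60,000 per well, preincubated 15 min with compound (100 nM–100 µM added solutions, in unsupplemented medium), then daunorubicin (30 µM solution added); steady state after 180 min, 37 °C, 5% CO2. Cells resuspended; flow cytometry, 488 nm excitation, FL3 (≥670 nm). Reference inhibitor 75 at 10 µM = 100%; Imax relative to it.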

H69AR [12] = experiment: Antiproliferative activity against human NCI-H69AR cells assessed as reduction in cell viability measured for 72 hrs bt MTT assay; type: functional
[13] = Potentiation factor, ratio of GI50 for daunorubicin resistant human A2780 ADR cells expressing P-gp cells to GI50 for reversal of daunorubicin resistance in human A2780 ADR cells assessed as daunorubicin GI50 at 0.1 uM (reference value: 1 uM); type: functional; how it was run: as §1

EC50 [5]: 0.563 µM | inhibition at 2 h, 10 µM (BCRP (ABCG2)): > 25% | GI50 (A2780): 6.36 µM | IC50 [10]: 1.69 µM | inhibition at 3 h, 10 µM (MRP1 [11]): > 25%
Compound: N#Cc1cn(CCCc2ccccc2)c2c(N3CCN(CCc4c[nH]c5ccccc45)CC3)ncnc12
PF (H69AR [1]): 8.6 | GI50 (H69AR [2]): 0.445 µM | PF (H69AR [3]): 1.8 | selectivity ratio (MRP1 [4]): 303 | RatioGI50 [6]: 9.8 | GI50 (H69AR [7]): 2.1 µM | GI50 [8]: 0.916 µM | GI50 [9]: 23.2 µM | GI50 (H69AR [12]): 152 µM | PF [13]: 2
